This is a sample that favours compounds with a hit; in the whole collection about 2% have one here.
LYP inh 2 – LYP (human) phosphatase inhibition; Q9Y2R2; recombinant LYP catalytic domain, DiFMUP fluorescence; inhibition, % at 2 µM; 96,000 tested, 0.21% active;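 active means inhibition at 2 µM at or above a set limit, the screen mean plus 3 SD, cut at about 24% in these data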
Target sequence (Q9Y2R2 whole entry, looked up, the tested form may be a part): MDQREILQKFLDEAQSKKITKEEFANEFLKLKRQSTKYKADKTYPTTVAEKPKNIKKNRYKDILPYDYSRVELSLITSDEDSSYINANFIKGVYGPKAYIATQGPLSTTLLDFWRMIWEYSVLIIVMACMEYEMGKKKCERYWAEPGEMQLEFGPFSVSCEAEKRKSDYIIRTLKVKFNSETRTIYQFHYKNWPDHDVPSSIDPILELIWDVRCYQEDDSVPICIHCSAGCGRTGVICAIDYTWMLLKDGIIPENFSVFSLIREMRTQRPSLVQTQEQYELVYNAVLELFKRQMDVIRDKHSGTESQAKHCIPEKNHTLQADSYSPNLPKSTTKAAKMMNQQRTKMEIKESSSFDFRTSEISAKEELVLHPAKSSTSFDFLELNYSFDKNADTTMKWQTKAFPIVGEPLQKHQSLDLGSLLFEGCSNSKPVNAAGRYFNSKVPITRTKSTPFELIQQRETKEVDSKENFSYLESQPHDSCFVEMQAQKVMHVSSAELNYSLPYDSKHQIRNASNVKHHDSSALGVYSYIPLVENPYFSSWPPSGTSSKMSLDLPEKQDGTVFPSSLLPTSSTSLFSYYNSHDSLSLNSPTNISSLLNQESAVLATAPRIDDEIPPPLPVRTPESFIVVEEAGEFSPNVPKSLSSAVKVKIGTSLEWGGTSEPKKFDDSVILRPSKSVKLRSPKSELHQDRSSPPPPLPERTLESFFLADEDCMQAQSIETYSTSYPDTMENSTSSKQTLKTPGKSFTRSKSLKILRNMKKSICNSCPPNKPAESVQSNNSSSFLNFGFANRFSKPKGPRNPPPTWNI
Rev-RRE block – disrupts HIV-1 Rev binding to RRE RNA; P05866; 97,000 tested, 0.79% active; inhibition, % at 8 µM; Rev peptide-RRE RNA binding, FRET; AID 704;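 active means inhibition above the screen-wide mean plus 3 SD, cut at about 35% in these data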
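Assay system: labelled RRE RNA duplex and labelled Rev peptide / Medium: HEPES pH 7.5 salt buffer with EDTA / Reagent: labelled Rev peptide / Schedule: 5 + 15 min at 25 °C / Signal: FRET, excitation 480 nm, emission 540 nm donor and 671 nm acceptor / Benchmarks: DMSO and neomycin B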
PTPN22 act – increases human PTPN22 phosphatase activity | Q9Y2R2 | recombinant LYP, DiFMUP fluorescence; 0 = plate median, 100 = signal doubled | activation, % at 2 µM | 96,000 tested, 0.11% active;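 active means activation at 2 µM above a set limit, the mean plus 5 SD, cut at about 37% in these data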
EphB4 antag – EphB4-ephrin-B2 interaction antagonism; EphB4 LBD / TNYL-RAW-Alexa532 peptide, fluorescence polarization; 97,000 tested, 0.15% active; inhibition, % at 7 µM;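 active means inhibition above the screen-wide mean inhibition plus 3 SD, cut at about 15% in these data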
Plk1 PBD FP – blocks phosphopeptide binding to human Plk1 polo box domain | Plk1 PBD phosphopeptide binding, fluorescence polarization | inhibition, %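 (tested at about 20 µM)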 | P53350 | AID 693 | 97,000 tested, 0.13% active; in the data active means inhibition above about 34%, passing the limit was not always enough
PLK1 inh – inhibitors of human PLK1 kinase. recombinant PLK1 kinase, TR-FRET peptide phosphorylation. P53350. inhibition, % at 10 µM. AID 619. 97,000 tested, 0.53% active;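 active means inhibition of 50% or more in the single-concentration screen; inactive means inhibition below 50%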
PLK1 inh conf – confirmation of human PLK1 kinase inhibitors. shares compounds with PLK1 inh. recombinant PLK1 kinase, TR-FRET peptide phosphorylation. inhibition, % at 10 µM. 210 tested, 20% active. AID 744;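 active means inhibition at or above 50% in each of two repeat confirmation tests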
TR-FRET interf – Plk1 assay compound interference counter-screen hit; Plk1 TR-FRET assay interference, compound added post-reaction; 210 tested, under 10 active; inhibition (interference), % at 10 µM; shares compounds with PLK1 inh;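 active means both duplicate runs show 50% or greater inhibition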
PBD redox DR – counter-screen for Plk1 PBD inhibitors: redox cycling H2O2 generation. 120 tested, under 10 active. DTT. shares compounds with Plk1 PBD FP. EC50, µM; call rule not given here
Large screens that a line does not name were inactive (follow-up assays come after a bar, where shown).

CC(=O)N(/N=C1\Sc2ccccc2C1=O)c1ccccc1	Plk1 PBD FP 101.1 | PBD redox DR inactive
c1ccc(NCc2nnc3n2CCCCC3)cc1	Plk1 PBD FP 44.9 | PBD redox DR inactive
O=C(CCC(=O)c1ccc(Cl)cc1)OCC(=O)c1ccccc1	PLK1 inh 125.8 | PLK1 inh conf inactive | TR-FRET interf inactive
CC(CNCc1ccc2c(c1)OCO2)NCc1ccc2c(c1)OCO2 (stereo not given)	PLK1 inh 73.9 (no result: LYP inh 2, PTPN22 act) | PLK1 inh conf inactive | TR-FRET interf inactive
CS(=O)(=O)N1CCN(C(=O)c2ccccc2)C1	none
Nc1ccc2c(c1)C(=O)C(=O)c1ccccc1-2	Plk1 PBD FP 95.4 | PBD redox DR inactive
COC(=O)c1sc2nc(CSc3nc4ccc(C)cc4[nH]3)[nH]c(=O)c2c1C	PLK1 inh 71.4 | PLK1 inh conf inactive | TR-FRET interf inactive
Cc1cccc(NC(=O)NCCN2C(=O)C3C4C=CC(C4)C3C2=O)c1 (stereo not given)	PLK1 inh 73.3 (no result: LYP inh 2, PTPN22 act) | PLK1 inh conf inactive | TR-FRET interf inactive
CCCSc1nc2c(cnn2-c2ccc(C)cc2)c(=O)[nH]1	none
O=C(O)CSc1nnc(-c2ccncc2)n1-c1ccc(Cl)cc1	none
COC(=O)C1CCN(C(=O)NC2CCCCC2)CC1	none
COc1cccc(C(=O)n2cnnc2N)c1OC	PLK1 inh 127.5 | PLK1 inh conf inactive | TR-FRET interf inactive
CCN(c1ccc(NC(=O)COC(=O)c2ccc(C)c(S(=O)(=O)N3CCOCC3)c2)cc1)C(C)C	none
CC1Cc2ccccc2N1C(=O)c1ccc2c(c1)nnn2C (stereo not given)	Plk1 PBD FP 50.3 | PBD redox DR inactive
CCNC(=S)N/N=C1\C(=O)c2cccc3cccc1c23	none
O=C(CNS(=O)(=O)c1ccc(Br)s1)N1CCCC1	Plk1 PBD FP 43.8 | PBD redox DR inactive
COc1cccc(OC)c1C(=O)N1CCN(c2ccccn2)CC1	Plk1 PBD FP 38.3 | PBD redox DR inactive
CCN=c1scc(C)n1/N=C/c1ccsc1	none
CCn1ncc(CN2CCN(C(=O)Nc3ccccc3C(=O)OC)CC2)c1C	Plk1 PBD FP 39.4 | PBD redox DR inactive
COc1ccc(C(C)C)cc1S(=O)(=O)Nc1ccc(Cl)cn1	Plk1 PBD FP 46.7 | PBD redox DR inactive
CC(=O)N(/N=C1\Sc2ccccc2C1=O)c1ccccc1C	Plk1 PBD FP 124.8 | PBD redox DR inactive
CCN(CC)S(=O)(=O)c1ccc(N2CCCCC2)c(C(=O)Nc2ccccc2N2CCOCC2)c1	none
Cc1cccc(-n2c(CCn3nc(C)c([N+](=O)[O-])c3C)n[nH]c2=S)c1	Plk1 PBD FP 46.3 | PBD redox DR inactive
CCOP(=O)(c1c(F)c(F)c(F)c(F)c1F)C1(O)CCCCC1 (stereo not given)	none
CCCCNCc1cc(Br)c(OCC(=O)N2CCOCC2)c(OC)c1	PLK1 inh 125.5 | PLK1 inh conf inactive | TR-FRET interf inactive
CC(C)(C)NC(=O)CC(CC(=O)O)c1ccccc1 (stereo not given)	Plk1 PBD FP 44.9 | PBD redox DR inactive
O=C(c1oc(=O)c2ccccc2c1-c1ccccc1)N1CCC(O)CC1	PLK1 inh 77.6 (no result: LYP inh 2, PTPN22 act) | PLK1 inh conf inactive | TR-FRET interf inactive
COCCn1c(N)c(C(=O)OCc2ccccc2)c2nc3ccccc3nc21	none
COc1cccc(-c2nnc(SCC(=O)Nc3cc(C)on3)n2C)c1	none
C=CCSc1nnc(-c2c[nH]c3ccccc23)n1CCOC	none
COc1ccc(S(=O)(=O)C(C#N)c2nc3ccccc3nc2N2CCCCC2)cc1 (stereo not given)	none
CCCCOC(=O)C1[C@H]2C(=O)N(c3ccccc3CC)C[C@]23C=C[C@H]1O3 (stereo not given in full)	none
c1ccc2c(Oc3ccc4c(c3)OCO4)nncc2c1	none
O=C(Cc1ccc(Cl)cc1)NCCN1CCCC1	Plk1 PBD FP 48.1 | PBD redox DR inactive
O=C(Nc1cccn(Cc2c(Cl)cccc2Cl)c1=O)c1c(Cl)cccc1Cl	Plk1 PBD FP 51.0 | PBD redox DR inactive
Cc1cc(C)n(-c2nnc3n2N=C(c2ccccc2)CS3)n1	Plk1 PBD FP 46.0 | PBD redox DR inactive
c1ccc(-c2noc(CN3CCN(c4ccccc4)CC3)n2)cc1	PLK1 inh 73.1 (no result: LYP inh 2, PTPN22 act) | PLK1 inh conf inactive | TR-FRET interf inactive
O=C(CSc1ccccn1)N1CCN(c2ccc(Cl)cc2)CC1	none
O=C(CSc1nc2ncc(Br)cc2[nH]1)Nc1ccc2c(c1)OCO2	PLK1 inh 70.3 | PLK1 inh conf inactive | TR-FRET interf inactive
CCc1nc(SC)[nH]c(=O)c1C	none
CC1CCN(CC(C)OC(=O)c2ccc3c(c2)OCCO3)CC1 (stereo not given)	PLK1 inh 70.4 (no result: LYP inh 2, PTPN22 act) | PLK1 inh conf inactive | TR-FRET interf inactive
Nc1ncnc(Nc2cccc(C(F)(F)F)c2)n1	PLK1 inh 76.7 | PLK1 inh conf 73.8 | TR-FRET interf inactive
Cc1onc(-c2ccccc2)c1C(=O)NC(C)C	PLK1 inh 77.5 (no result: LYP inh 2, PTPN22 act) | PLK1 inh conf inactive | TR-FRET interf inactive
O=C(NC1(C(F)(F)F)NC(=O)N(CC2CCCCC2)C1=O)c1ccco1 (stereo not given)	Plk1 PBD FP 62.7 | PBD redox DR inactive
Cc1ccc(S(=O)(=O)/N=C(/Nc2nc(C)cc(C)n2)N2CCOCC2)cc1	none
COc1cc(/C=N/NC(=O)c2sc(N)c(C#N)c2C)ccc1O	none
Fc1ccc(Br)cc1C1C=C(c2cccnc2)Nc2ncnn21 (stereo not given)	PLK1 inh 88.2 (no result: LYP inh 2, PTPN22 act) | PLK1 inh conf inactive | TR-FRET interf inactive
O=C(NC1(O)C(=O)c2ccccc2C1=O)c1ccccc1	Plk1 PBD FP 81.8 | PBD redox DR inactive
COC(=O)c1c(-c2ccc(Br)cc2)noc1N	PLK1 inh 77.4 | PLK1 inh conf 62.7 | TR-FRET interf inactive
COc1ccc2c3c(cccc13)NN=C2C	Plk1 PBD FP 38.0 | PBD redox DR inactive
COC(=O)c1ccc(CSc2nnc(NC(=O)C3CCCO3)s2)cc1 (stereo not given)	none
N#CCC(=O)Nc1sc2c(c1C(N)=O)CCCC2	PLK1 inh 70.2 (no result: LYP inh 2, PTPN22 act) | PLK1 inh conf inactive | TR-FRET interf inactive
CC1CCCC(C)N1C(=O)CSc1nnc(NC(=O)Cc2cccs2)s1 (stereo not given)	none
COC(=O)c1ccc(NC(=O)CCn2c(=O)oc3ccccc32)cc1	none
COc1cccc(/C=N/NC(=O)c2[nH]c(C)c(C(=O)N/N=C/c3cccc(OC)c3O)c2C)c1O	none

Screening results from PubChem BioAssay.
